Measured values published in the EternaBench riboswitch data.

Tested on: MS2 coat protein
Test: apparent Kd, MS2 coat protein; higher = weaker binding; RNA-MaP array; FMN 200 µM where present
Method in brief: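 Stalled E. coli RNA polymerase produced the designs on Illumina sequencing-chip clusters. SNAP-549-labelled MS2 coat protein was added from 0.7 or 1.5 nM, doubling to 3 µM, without and then with constant ligand, in 100 mM Tris-HCl pH 7.5, 80 mM KCl, 4 mM MgCl2, BSA, DTT, yeast tRNA and Tween-20. The apparent Kd is the median of filtered per-cluster fits of green signal normalised to red-channel RNA signal and control-cluster median Fmax.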

[1] = designed as: OFF switch for flavin mononucleotide, no ligand
[2] = ligand present: flavin mononucleotide, designed as: OFF switch for flavin mononucleotide
[3] = designed as: ON switch for flavin mononucleotide, no ligand
[4] = ligand present: flavin mononucleotide, designed as: ON switch for flavin mononucleotide

Row | Sequence | apparent Kd [1] [nM] | apparent Kd [2] [nM] | apparent Kd [3] [nM] | apparent Kd [4] [nM]
1 | CAUAACUUUUCUCAUGUAAACAUGAGGAUCACCCAUGUAAUGAGAAGGAGGCGGCAGAGAGCAUCCUAGGAUAUCAGAAUUGUU | 7.02 | 6.74 |  | 
2 | GCGAUGAUCGAGAAGGCCACUACAUGAGGAUCACCCAUGUCGUGGUGUAUUGGAGGAUAUCGAUCGGCGUCUUAUGAGGAUAUA | 5.17 | 5.65 |  | 
3 | UUUGAAUAAGUGAGGAUAUACUGUUAGUAAUGAUUGUAGAAGGUACAUGAGGAUCACCCAUGUUUAUUAUUUAU | 21.8 | 18.3 |  | 
4 | UGGUCAUGAUCAGGAUAUUAACAUGGGCUACAUUAAGAAGGGAUAGUGAGAUACGAACUGAAACAUGAGGAUCACCCAUGUGUU |  |  | 170 | 107
5 | GAUCUGACAGGAUAUACAUGAGGAUCACCCAUGUGCGAGCUAGCGAAAGCUAGCUUAGGUAGAAGGGUCAGAUC | 12.2 | 18.1 |  | 
6 | UUACUAUAACAGAAGGGUAGAUAGUAUAUAGAUGCAGGAUAUGUUACAUGAGGAUCACCCAUGUUUCACCCACAUGAGGAUCAC | 32 | 70.3 |  | 
7 | ACCAGCUCGUCAGGAUAUACGUCACUGCGUCAGCAGUGUGGUAAGAUCACAUGAGGAUCACCCAUGUAGAAGGGACGAGCUGAU | 13.3 | 245 |  | 
8 | GGGCUGUCAGGAUAUGGGUCUGGGUCUGAAAGGGCUCGGGCUCAGAAGGGACAUGAGGAUCACCCAUGUGGCCC | 35.2 | 36.4 |  | 
9 | GGGAAGGUUAGAGGAUAUAUUGUGUGUGAGAGAAUAGAAGGCUAAACAUGAGACACACACAUGAGGAUCACCCAUGUUAUGUUU |  |  | 147 | 91
10 | GGUCGUCACAUGAACAUGAGGAUCACCCAUGUAAAUUCUCAUGAGGAUAUGGAUCCUAAUUGGAUCCAGAAGGCAUGGACGACC |  |  | 1090 | 333
11 | UUCAUGUGAGGAUAUAGUACUCUUUCUAUUAUUAUUGAGUAUUAGAAGGCACAUGAGGAUCACCCAUGUAGUAC | 30.7 | 16.4 |  | 
12 | AUGGUACAUGAGGAUCACCCAUGUCCAGCAAAUCAAGGAUAUGGACGACAAAUUUCUCGGCCAGAAGGUGAAACAA |  |  | 39.4 | 21.5
13 | GCGUUACAUGAGGAUCACCCAUGUGAGGAUAUGGUGCGGUAGUGUCCUGUCGCGUACUCCAGAAGGCACGGGUG | 215 | 91.7 |  | 
14 | GCUCGAUGAGCUGACUACAUGAGGAUCACCCAUGUAGAUGGGCAGGAUAUUUACGUGCUUUAUGUAGAGAAGGGCCCAUCGAGC |  |  | 324 | 114
15 | UUGUAGUACGUAGGAUAUCAUUGAGGAUCACCCUGAGAAGGACGUGAGGACAUGAGGAUCACCCAUGUGGAUCACCCAUGUCAU | 329 | 231 |  | 
16 | CUGAGCUGAGGAUAUACAUGAGGAUCACCCAUGUGUUCCAGCUUGCGUACAGGCAGAUGUAGAAGGCAGUUCGG | 41.4 | 102 |  | 
17 | CCGGAAAGGAAGGAUAUGCUAGACGAAAGUCUAGCAGAAGGUCCUACAUGAGGAUCACCCAUGUGUCCUACCGG | 47.2 | 60.5 |  | 
18 | UGUUGUAUUACAGGAUAUCUAUUAGUUUUAGUUAGAGAAGGGUAUUCACAUGAGGAUCACCCAUGUAUAUACGAGGAAGUUGUG |  |  | 44.1 | 49.1
19 | ACAUACAUUCGAGGAUAUCGGUGAACAAAUUAACGAGAAGGCGAUAAAAUUUUUAAUCUUAUGAACAUGAGGAUCACCCAUGUA |  |  | 21.3 | 18.5
20 | GACUGACAUGAGGAUCACCCAUGUAUUCAAACAUGAGGAUAUAUAACACAUCAUCGACGGAUAGAAGGCAUAGAUA |  |  | 128 | 124
21 | UCACGGGAUUGAGGAUAUAUAUUAAUUUUUUUUAUAGAAGGCAAAAUGUUAGAUUAUUCACUAUACAUGAGGAUCACCCAUGUU |  | 22.7 |  | 
22 | UUUUCAUCAUCAGGAUAUUAACGUGGGCUACUUUAAGAAGGGAUAGUGGGAGAGCACGUGAAACAUGAGGAUCACCCAUGUUGU |  |  | 12.2 | 9.73
23 | AGUGUGUUAGGAUAUCGGAUAUGCUGGAGGAGGUGGAUUUACGAGAAGGAACAUGAGGAUCACCCAUGUAGGAG | 37.1 | 35.6 |  | 
24 | CCAGCGUAUGUAAGGAUAUGCUGGUCCUUGGAUCAGCAGAAGGUACAUGAGGAUCACCCAUGUGUAAUCGUUGG | 20.6 | 56.1 |  | 

Row | Sequence | apparent Kd [1] [nM] | apparent Kd [2] [nM] | apparent Kd [3] [nM] | apparent Kd [4] [nM]
25 | CACUGCAAUGUAGGAUAUCGACUGGAUAACAGUCGAGAAGGACAUGAGGAUCACCCAUGUAAUCCUAAUAAUAAAUAAGCAGUG | 12.1 | 17.8 |  | 
26 | CACCGUAACUGAGGAUAUCAAACAUGAGGAUCACCCAUGUAAUAAAUGAGAAUUUCGAAUGUACCUGAGAAGGCAGAAACCGGC | 38 | 48.3 |  | 
27 | ACAAUAGUAUCACAUGUAUUACAUGAGGAUCACCCAUGUAACUAGGAUAUGUUUUAGAAUUUACAACAGAAGGAGUUAUUAUGU | 8.48 | 14.1 |  | 
28 | CCCUCGGGAGGAUAUGGGUGUUUUUACAUGAGGAUCACCCAUGUGGAGUAACAUGUGGGUCCAGAAGGCCCAAGGG | 1400 | 663 |  | 
29 | CUUUUGUGAGGAUAUUAGUAGUAAAUGAAUAAAAUUACUACUGAGAAGGCACAUGAGGAUCACCCAUGUUCCUC | 44.1 | 493 |  | 
30 | GUUUGUUUUUAGAAGGUGCCGGCGAGAGCCGCAACAUGAGGAUCACCCAUGUGUCGGUGACGACGCAAGGAUAUGGAGGUGGAU |  |  | 127 | 77.8
31 | UAGGACGAACAGUGCCGUGGAACGAAGGAUAUACAGGGACGUCGGCUCACAUGAGGAUCACCCAUGUAGAAGGUCGACACGCGC | 8.91 | 48.3 |  | 
32 | AUCAGCUCGUCAGGAUAUACGACACUGCGUCAGCAGUGUGGUAAGAUCACAUGAGGAUCACCCAUGUAGAAGGGACGAGCUGAU | 6.87 | 28.1 |  | 
33 | CAACCGUUGCAGAAGGUUAAAUAAAUCAACUUAUGGACAACAUGAGGAUCACCCAUGUUUUUGUUGAAGGAUAUGCAAGGGUUG | 6.25 | 5.85 |  | 
34 | GUGUUGUCAGGAUAUCUUACAUAACAAUCGUUGUUACCAUUGGAGAAGGGACAUGAGGAUCACCCAUGUUAUCC | 24.1 | 26.3 |  | 
35 | GGAAUAUUUACAGGAUAUGAUUUGUAAAUUCGAUCAGAAGGGUAGAUGUCUUACACGGUUUGUUACAUGAGGAUCACCCAUGUU |  |  | 126 | 42
36 | CGUUUAUUUAUGGGAUUAUAUUAUGAGGAUAUCAAUAUUUAUUACAUGAGGAUCACCCAUGUUAAUGAGAAGGCAUAAUUAACG |  |  | 9.53 | 6.3
37 | GAAUAUUCGUUGUACAUGAGGAUCACCCAUGUAACUUGACAUGAGGAUAUGGAUUCUAAUUGGAUCCAGAAGGCAUGAAUAUUC |  |  | 48.4 | 21.8
38 | CUGAUGUGAGGAUAUCGGGCUACAGCCCUGCUGCUAGCAAACGAGAAGGCACAUGAGGAUCACCCAUGUAAGAA | 24 | 28.6 |  | 
39 | UUGAGGUCAGGAUAUGCAUGGCGGGACUUGCGUCGUGGCGUGCAGAAGGGACAUGAGGAUCACCCAUGUGGAGG | 176 | 233 |  | 
40 | GGAUGACAAAGUCAUCCAAUUCGAACAUGAGGAUCACCCAUGUAGGAUAUGCUUCUCAAAGAGAAGCAGAAGGACAUGUGCUUU | 32.8 | 182 |  | 
41 | UAAAAGACUAGCAAAUAAUCCUUCACAUGAGGAUCACCCAUGUAGGAUAUGAGCAGAAAAUCUGCUCAGAAGGACAUGCUAGUC | 3.22 | 3.68 |  | 
42 | GAUCCUUCUGUUAGGAUAUGCUACGGGCUUCCGCAGCAGAAGGAACAUGAGGAUCACCCAUGUCAAAUAAAAUC | 37.1 | 168 |  | 
43 | GAUCGGUGAGGAUAUACAUUUUAGCUCCUCGUAAAGCCAUGACAUGAGGAUCACCCAUGUAGAAGGUAUUGUGU | 22.3 | 20 |  | 
44 | UCAUGAUGGAAGAAGGGAGUCGUGCAUGACAACUCAGGAUAUUUCACAUGAGGAUCACCCAUGUCGAAGUAACAGUGUUGAUCA | 23.9 | 45.8 |  | 
45 | UGGUACUAGGGAGGAUAUGGGAAGAUACAUGAGGAUCACCCAUGUUAAAGAAUGCCGAGAGGCAACUAGAAGGCCCUAGUACCU |  |  | 293 | 16.3
46 | AUGUCCUGAGGAUAUGGUCCAUUACACAUGAGGAUCACCCAUGUGGGUCUCGCCUGUAGGCCAGAAGGUAGGUCUU | 52.8 | 49.5 |  | 
47 | UAUGAAUGAGGAUAUGCAUAGUAGACUCCUCAUUUCUUCGGACAUGAGGAUCACCCAUGUAGAAGGCGUUGCGU | 33.1 | 58 |  | 
48 | CCUUUUGUAUAAGGAUAUGUAACAAGGUGUAGGCUGGUAGGACUUGCGCUUACAGAAGGUAUACAUGAGGAUCACCCAUGUCGA | 22.2 | 107 |  | 
